Assay results from different studies.
Lines come from different studies, so protocols differ.

Structure (SMILES) | test system | setting | concentration
CCOC(=O)[C@@]12C[C@@H]1[C@@H](n1ccc3c(NC)nc(C#Cc4ccc(Cl)s4)nc31)[C@H](O)[C@@H]2O | male Sprague-Dawley rat, plasma | oral, 3 mg/kg, 30 min | 48.4 ng/mL
COc1ccc2c(=O)n(C)c(-c3ccccc3)nc2c1 | male Sprague-Dawley rat, lung | oral, 30 mg/kg, 30 min | 2.5 ng/mL
COc1ccc(C)c2sc(NC(=O)c3ccncc3)nc12 | rat, brain | oral, 10 mg/kg, 1 h | ~10 µM
COc1nc(-c2cc(C)c(N[C@@H](C)c3cc(F)cc(F)c3)nn2)ccc1-n1cnc(C)c1 | male Sprague-Dawley rat, CSF | oral, 50 mg/kg, 4 h, multiple doses, once daily | 301 ng/mL
COc1cccc(-c2n[nH]c(SCc3ccccn3)n2)c1OC | male Sprague-Dawley rat, plasma | oral, 10 mg/kg, 1 h, single dose | 10400 ng/mL
Cc1noc(C)c1Cn1cc(N2C(=O)CN(Cc3cccc(O)c3)C2=O)cn1 | male Sprague-Dawley rat, plasma | oral, 100 mg/kg, 4 h | 42.5 ng/mL
NC(=O)C(c1ccccc1)(c1ccc(F)cc1)c1ccc(F)cc1 | female Lewis rat, brain | intraperitoneal, 50 mg/kg, 1 h, single dose | 43 µM
Cc1noc(C)c1Cn1cc(N2C(=O)N(Cc3cccc(O)c3)C(C)(C)C2=O)cn1 | male Sprague-Dawley rat, plasma | oral, 100 mg/kg, 8 h, single dose | 5.2 ng/mL
Cc1ccc(-c2cc(C(F)(F)F)nn2-c2ccc(S(N)(=O)=O)cc2)cc1 | male Sprague-Dawley rat, blood | oral, 20 mg/kg, 4 h | 6.36 µM
CCc1cc(-c2noc(-c3cc(OC)nc(C4CCCC4)c3)n2)cc(C)c1OC[C@@H](O)CO | Wistar rat, plasma | oral, 3 mg/kg, 3 h, single dose | 235 ng/mL
CCCOc1ccc(OC)c(F)c1C(=O)c1ccc(C(=O)N[C@@H]2CNC[C@H]2NC(=O)c2ccc3[nH]ncc3c2)cc1 | rat, plasma | intravenous, 559 µg, 10 min, single dose | 470 ng/mL
